Activity calls are given as the source filed them. The calls are words filed in the database; no cut-off is given here.
Tests used:
[1] = target: T1, Beta-3 adrenergic receptor (Homo sapiens, UniProt P13945); assay: (§1) Antagonist activity at human beta3 adrenergic receptor expressed in HEK293 cells co-expressing Galpha16 assessed as inhibition of isoproterenol-induced intercellular calcium mobilization pre-incubated for 10 mins before isoproterenol addition by Fluo-4AM dye-based fluorescence assay; assay type: functional, cell-based; details: read-out: EC50 (the source's name)
In short: (§2)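 HEK293 cells stably co-expressing Gα16 and human β1, β2 or β3 receptor, seeded 24 h. Loaded with 2.00 µmol/L Fluo-4 AM in HBSS (BSA, glucose, 250 µmol/L sulfinpyrazone, pH 7.4) for 45 min at 37 °C. Compounds added for 10 min at room temperature, then isoproterenol dispensed. Calcium fluorescence read at ex 485/em 525 nm. IC50 taken from dose-response curves.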
Target sequence in this assay (P13945 whole entry): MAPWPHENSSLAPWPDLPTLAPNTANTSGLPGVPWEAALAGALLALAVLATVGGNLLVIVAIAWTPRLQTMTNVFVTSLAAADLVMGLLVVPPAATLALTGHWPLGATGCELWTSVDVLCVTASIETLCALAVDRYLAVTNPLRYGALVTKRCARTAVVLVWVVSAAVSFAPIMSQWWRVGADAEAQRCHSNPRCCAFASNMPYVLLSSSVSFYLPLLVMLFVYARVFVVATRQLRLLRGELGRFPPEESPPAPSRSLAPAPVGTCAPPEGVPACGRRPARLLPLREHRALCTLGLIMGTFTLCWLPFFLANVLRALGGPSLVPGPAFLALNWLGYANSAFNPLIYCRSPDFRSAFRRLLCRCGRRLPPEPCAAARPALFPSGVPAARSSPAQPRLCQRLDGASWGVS

[2] = target: Beta-1 adrenergic receptor (Homo sapiens, UniProt P08588); assay: Antagonist activity at human beta1 adrenergic receptor expressed in HEK293 cells co-expressing Galpha16 assessed as inhibition of isoproterenol-induced intercellular calcium mobilization pre-incubated for 10 mins before isoproterenol addition by Fluo-4AM dye-based fluorescence assay; assay type: functional, cell-based; details: read-out: EC50 (the source's name); in short: as §2
[3] = target: Beta-2 adrenergic receptor (Homo sapiens, UniProt P07550); assay: Antagonist activity at human beta2 adrenergic receptor expressed in HEK293 cells co-expressing Galpha16 assessed as inhibition of isoproterenol-induced intercellular calcium mobilization pre-incubated for 10 mins before isoproterenol addition by Fluo-4AM dye-based fluorescence assay; assay type: functional, cell-based; details: read-out: EC50 (the source's name); in short: as §2
[4] = target: Beta-3 adrenergic receptor (Mus musculus) (UniProt P25962); assay: Antagonist activity at beta3 adrenergic receptor in mouse 3T3L1 cells assessed as inhibition of isoproterenol-induced lipolysis by measuring glycerol accumulation after 2 hrs; assay type: functional, cell-based
In short: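 3T3-L1 preadipocytes were grown on gelatin to confluence, then differentiated with 10 µg/ml insulin, 1 µM dexamethasone and 0.5 mM IBMX for 48 hr, followed by insulin alone for 48 hr. Mature adipocytes were washed and given phenol red-free DMEM with 2% fatty acid-free BSA and 1 µM isoproterenol ± antagonist for 2 hr. Glycerol in cleared medium was read by kit at 550 nm. Mean ± SE, three independent experiments.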

[5] = target: T1, Beta-3 adrenergic receptor; assay: as §1, with “Potency index, ratio of EC50 for L-748,337 to EC50 for test compound for antagonist” for “Antagonist”; assay type: functional, cell-based
Target sequence in this assay (P13945 whole entry, looked up): as the sequence (P13945 whole entry) above

Mus musculus [6] = assay: Inhibition of tumor-induced body weight loss in BALB/c mouse xenografted with mouse C26 cells assessed as reduction in body weight at 2.5 mg/kg, ip dosed daily for 13 days (reference value: 8.3%); assay type: functional; set-up: scale not given: the % may be the effect or the level left
Mus musculus [7] = assay: Antitumor activity against mouse C26 cells xenografted in BALB/c mouse assessed as decrease in tumor volume at 2.5 mg/kg, ip dosed daily for 13 days; assay type: functional, organism-based
Homo sapiens [8] = species on record: Homo sapiens; assay: Selectivity index, ratio of EC50 for human beta2 adrenergic receptor to EC50 for human beta3 adrenergic receptor
Homo sapiens [9] = species on record: Homo sapiens; assay: Selectivity index, ratio of EC50 for human beta1 adrenergic receptor to EC50 for human beta3 adrenergic receptor
Mus musculus [10] = assay: Antilipolytic activity against mouse C26 cells xenografted in BALB/c mouse assessed as reduction in lipolysis of body fat by measuring glycerol content in serum at 2.5 mg/kg, ip dosed daily for 13 days; assay type: functional, organism-based
Homo sapiens [11] = species on record: Homo sapiens; assay: Selectivity ratio of EC50 for displacement of [125I]iodocyanopindolol for human beta2 adrenergic receptor expressed in CHO dhfr cell membranes to EC50 for displacement of [125I]iodocyanopindolol from human beta3 adrenergic receptor expressed in CHO dhfr cell membranes
Homo sapiens [12] = species on record: Homo sapiens; assay: Selectivity ratio of EC50 for displacement of [125I]iodocyanopindolol for human beta1 adrenergic receptor expressed in CHO dhfr cell membranes to EC50 for displacement of [125I]iodocyanopindolol from human beta3 adrenergic receptor expressed in CHO dhfr cell membranes

Sequence of Beta-3 adrenergic receptor (Mus musculus) (P25962 whole entry): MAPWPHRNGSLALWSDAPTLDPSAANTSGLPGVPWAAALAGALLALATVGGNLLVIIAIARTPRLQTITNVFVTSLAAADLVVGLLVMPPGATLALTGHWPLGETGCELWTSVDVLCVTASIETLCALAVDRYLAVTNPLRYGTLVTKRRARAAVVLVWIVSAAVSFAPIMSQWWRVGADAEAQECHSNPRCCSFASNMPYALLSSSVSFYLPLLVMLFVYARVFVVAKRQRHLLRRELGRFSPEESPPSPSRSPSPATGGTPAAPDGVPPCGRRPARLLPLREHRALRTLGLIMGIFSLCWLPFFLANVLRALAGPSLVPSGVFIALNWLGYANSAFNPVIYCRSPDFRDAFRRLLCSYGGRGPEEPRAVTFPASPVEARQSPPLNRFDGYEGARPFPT
Sequence of Beta-1 adrenergic receptor (P08588 whole entry): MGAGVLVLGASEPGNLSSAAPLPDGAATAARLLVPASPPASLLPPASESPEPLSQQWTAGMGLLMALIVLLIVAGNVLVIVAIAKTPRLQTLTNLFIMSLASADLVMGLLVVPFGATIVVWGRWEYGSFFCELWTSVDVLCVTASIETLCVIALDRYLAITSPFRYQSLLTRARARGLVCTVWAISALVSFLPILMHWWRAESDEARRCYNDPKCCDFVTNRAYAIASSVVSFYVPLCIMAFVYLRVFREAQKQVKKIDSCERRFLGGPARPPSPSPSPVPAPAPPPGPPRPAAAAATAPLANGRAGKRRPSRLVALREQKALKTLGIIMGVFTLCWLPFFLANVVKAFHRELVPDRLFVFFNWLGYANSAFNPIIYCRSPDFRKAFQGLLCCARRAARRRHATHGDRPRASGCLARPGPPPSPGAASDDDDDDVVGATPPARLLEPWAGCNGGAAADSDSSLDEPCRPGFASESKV
Sequence of Beta-2 adrenergic receptor (P07550 whole entry): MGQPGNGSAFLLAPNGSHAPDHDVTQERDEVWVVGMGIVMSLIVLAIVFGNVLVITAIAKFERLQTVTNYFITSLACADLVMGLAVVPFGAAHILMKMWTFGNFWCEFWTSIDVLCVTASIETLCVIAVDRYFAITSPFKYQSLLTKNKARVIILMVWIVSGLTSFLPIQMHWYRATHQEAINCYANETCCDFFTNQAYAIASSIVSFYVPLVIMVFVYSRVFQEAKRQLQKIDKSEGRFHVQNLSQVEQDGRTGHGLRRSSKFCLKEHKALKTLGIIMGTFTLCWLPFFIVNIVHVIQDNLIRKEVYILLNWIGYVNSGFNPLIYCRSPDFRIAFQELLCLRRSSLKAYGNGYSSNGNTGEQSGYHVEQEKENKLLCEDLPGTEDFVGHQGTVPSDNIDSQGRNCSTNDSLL

Structure (SMILES): CC(=O)NCc1cccc(OC[C@@H](O)CNCCc2ccc(NC(=O)c3ccccc3)cc2)c1
- IC50 [1]: 7.81 nM
- IC50 [2]: 100000 nM
- IC50 [3]: 6060 nM

Structure (SMILES): CC(=O)NCc1cccc(OC[C@@H](O)CNCCc2ccc(NS(=O)(=O)Nc3ccccc3)cc2)c1
- IC50 [1]: 3.41 nM
- IC50 [2]: 224 nM
- IC50 [3]: 8430 nM

Structure (SMILES): COC(=O)Nc1ccc(NC(=O)Nc2ccc(CCNC[C@H](O)COc3cccc4[nH]ccc34)cc2)cc1
- IC50 [1]: 1.42 nM
- inhibition [4]: Active

Structure (SMILES): O=C(Nc1ccccc1)Nc1ccc(CCNC[C@H](O)COc2cccc3[nH]ccc23)cc1
- Ratio EC50 [5]: 23
- IC50 [1]: 0.512 nM
- Activity (Mus musculus [6]): 4.6%
- IC50 [2]: 2.88 nM
- Activity (Mus musculus [7]): Active
- Ratio EC50 (Homo sapiens [8]): 100
- Ratio EC50 (Homo sapiens [9]): 6
- Activity (Mus musculus [10]): Active
- inhibition [4]: Active
- IC50 [3]: 52.2 nM

Structure (SMILES): CCCCCC(=O)Nc1ccc(NC(=O)Nc2ccc(CCNC[C@H](O)COc3cccc4[nH]ccc34)cc2)cc1
- IC50 [1]: 10.4 nM

Structure (SMILES): CC(=O)NCc1cccc(OC[C@@H](O)CNCCc2ccc(NC(=O)Nc3ccccc3)cc2)c1
- IC50 [1]: 4.7 nM
- IC50 [2]: 12700 nM
- IC50 [3]: 9840 nM

Structure (SMILES): COc1ccccc1NC(=O)Nc1ccc(CCNC[C@H](O)COc2cccc3[nH]ccc23)cc1
- IC50 [1]: 8.44 nM

Structure (SMILES): CCc1ccccc1OC[C@@H](O)CNCCc1ccc(NS(=O)(=O)c2ccccc2)cc1
- IC50 [1]: 11.1 nM
- IC50 [2]: 299 nM
- IC50 [3]: 954 nM

Structure (SMILES): COc1ccc(NC(=O)Nc2ccc(CCNC[C@H](O)COc3cccc4[nH]ccc34)cc2)cc1
- IC50 [1]: 1.49 nM
- inhibition [4]: Active

Structure (SMILES): O=C(Nc1ccc(CCNC[C@H](O)COc2cccc3[nH]ccc23)cc1)c1ccccc1
- IC50 [1]: 1.42 nM
- IC50 [2]: 36 nM
- IC50 [3]: 118 nM

Structure (SMILES): CCc1ccccc1OC[C@@H](O)CNCCc1ccc(NC(=O)Nc2ccccc2)cc1
- IC50 [1]: 55.5 nM
- IC50 [2]: 426 nM
- IC50 [3]: 1420 nM

Structure (SMILES): O=C(Nc1ccc(CCNC[C@H](O)COc2cccc3[nH]ccc23)cc1)Nc1ccccc1F
- IC50 [1]: 3.58 nM

Structure (SMILES): CCCCCC(=O)Nc1cccc(NC(=O)Nc2ccc(CCNC[C@H](O)COc3cccc4[nH]ccc34)cc2)c1
- IC50 [1]: 1.78 nM

Structure (SMILES): O=C(Nc1ccc(CCNC[C@H](O)COc2cccc3[nH]ccc23)cc1)Nc1cccc(F)c1
- IC50 [1]: 2.93 nM

Structure (SMILES): COC(=O)Nc1cccc(NC(=O)Nc2ccc(CCNC[C@H](O)COc3cccc4[nH]ccc34)cc2)c1
- IC50 [1]: 1.65 nM

Structure (SMILES): O=C(Cc1ccccc1)Nc1ccc(CCNC[C@H](O)COc2cccc3[nH]ccc23)cc1
- IC50 [1]: 1.09 nM
- IC50 [2]: 7.64 nM
- IC50 [3]: 83.1 nM

Structure (SMILES): COc1cccc(NC(=O)Nc2ccc(CCNC[C@H](O)COc3cccc4[nH]ccc34)cc2)c1
- IC50 [1]: 4.62 nM

Structure (SMILES): COC(=O)Nc1ccccc1NC(=O)Nc1ccc(CCNC[C@H](O)COc2cccc3[nH]ccc23)cc1
- IC50 [1]: 2.62 nM

Structure (SMILES): CC(=O)NCc1cccc(OC[C@@H](O)CNCCc2ccc(NC(=O)Cc3ccccc3)cc2)c1
- IC50 [1]: 4.58 nM
- IC50 [2]: 6200 nM
- IC50 [3]: 15900 nM

Structure (SMILES): O=S(=O)(Nc1ccc(CCNC[C@H](O)COc2cccc3[nH]ccc23)cc1)c1ccccc1
- IC50 [1]: 2.09 nM
- IC50 [2]: 14.8 nM
- IC50 [3]: 353 nM

Structure (SMILES): CCCCCC(=O)Nc1ccccc1NC(=O)Nc1ccc(CCNC[C@H](O)COc2cccc3[nH]ccc23)cc1
- IC50 [1]: 2.08 nM

Structure (SMILES): O=C(Nc1ccc(F)cc1)Nc1ccc(CCNC[C@H](O)COc2cccc3[nH]ccc23)cc1
- IC50 [1]: 2.49 nM
- inhibition [4]: Active

Structure (SMILES): O=C(Nc1ccc(CCNC[C@H](O)COc2cccc3[nH]ccc23)cc1)NC1CCCCC1
- IC50 [1]: 2.89 nM
- inhibition [4]: Active

Structure (SMILES): CCc1ccccc1OC[C@@H](O)CNCCc1ccc(NC(=O)c2ccccc2)cc1
- IC50 [1]: 7.7 nM
- IC50 [2]: 124 nM
- IC50 [3]: 294 nM

Structure (SMILES): CC(=O)NCc1cccc(OC[C@@H](O)CNCCc2ccc(NS(=O)(=O)c3ccccc3)cc2)c1
- Ratio EC50 (Homo sapiens [11]): 45
- Ratio EC50 (Homo sapiens [12]): > 90
- inhibition [4]: Active

Structure (SMILES): CC(C)NC(=O)Nc1ccc(CCNC[C@H](O)COc2cccc3[nH]ccc23)cc1
- IC50 [1]: 1.03 nM
- inhibition [4]: Active

Structure (SMILES): O=C(NCCc1ccccc1)Nc1ccc(CCNC[C@H](O)COc2cccc3[nH]ccc23)cc1
- IC50 [1]: 2.15 nM
- inhibition [4]: Active

Structure (SMILES): CCc1ccccc1OC[C@@H](O)CNCCc1ccc(NC(=O)Cc2ccccc2)cc1
- IC50 [1]: 8.68 nM
- IC50 [2]: 36.8 nM
- IC50 [3]: 281 nM
